Experimental data: ChEMBL document CHEMBL4732078 (Eur J Med Chem, 2021)
Activity calls are given as the source filed them. The calls are words filed in the database; no cut-off is given here.

Experiments:
[1] = Metabolic stability in rat hepatocytes assessed as intrinsic clearance; format: ADME, cell-based, Hepatocyte; settings: read-out: CLH
[2] = target: Serine/threonine-protein kinase mTOR (Homo sapiens, UniProt P42345); experiment: Inhibition of human full length recombinant mTOR in presence of [gamma33P-ATP] by radiometric scintillation counting analysis
[3] = target: T1, Phosphatidylinositol 4,5-bisphosphate 3-kinase catalytic subunit alpha isoform (Homo sapiens, UniProt P42336); experiment: Inhibition of PI3Kalpha in human Rh30 cells assessed as reduction in rhIGF1-stimulated AKT phosphorylation at Thr308 treated for 1 hr followed by incubation with IGF1 for 10 mins by western blot analysis; format: cell-based; settings: dose 0.01-1 µM, time 70.0 min
T1 sequence (P42336 whole entry, canonical isoform): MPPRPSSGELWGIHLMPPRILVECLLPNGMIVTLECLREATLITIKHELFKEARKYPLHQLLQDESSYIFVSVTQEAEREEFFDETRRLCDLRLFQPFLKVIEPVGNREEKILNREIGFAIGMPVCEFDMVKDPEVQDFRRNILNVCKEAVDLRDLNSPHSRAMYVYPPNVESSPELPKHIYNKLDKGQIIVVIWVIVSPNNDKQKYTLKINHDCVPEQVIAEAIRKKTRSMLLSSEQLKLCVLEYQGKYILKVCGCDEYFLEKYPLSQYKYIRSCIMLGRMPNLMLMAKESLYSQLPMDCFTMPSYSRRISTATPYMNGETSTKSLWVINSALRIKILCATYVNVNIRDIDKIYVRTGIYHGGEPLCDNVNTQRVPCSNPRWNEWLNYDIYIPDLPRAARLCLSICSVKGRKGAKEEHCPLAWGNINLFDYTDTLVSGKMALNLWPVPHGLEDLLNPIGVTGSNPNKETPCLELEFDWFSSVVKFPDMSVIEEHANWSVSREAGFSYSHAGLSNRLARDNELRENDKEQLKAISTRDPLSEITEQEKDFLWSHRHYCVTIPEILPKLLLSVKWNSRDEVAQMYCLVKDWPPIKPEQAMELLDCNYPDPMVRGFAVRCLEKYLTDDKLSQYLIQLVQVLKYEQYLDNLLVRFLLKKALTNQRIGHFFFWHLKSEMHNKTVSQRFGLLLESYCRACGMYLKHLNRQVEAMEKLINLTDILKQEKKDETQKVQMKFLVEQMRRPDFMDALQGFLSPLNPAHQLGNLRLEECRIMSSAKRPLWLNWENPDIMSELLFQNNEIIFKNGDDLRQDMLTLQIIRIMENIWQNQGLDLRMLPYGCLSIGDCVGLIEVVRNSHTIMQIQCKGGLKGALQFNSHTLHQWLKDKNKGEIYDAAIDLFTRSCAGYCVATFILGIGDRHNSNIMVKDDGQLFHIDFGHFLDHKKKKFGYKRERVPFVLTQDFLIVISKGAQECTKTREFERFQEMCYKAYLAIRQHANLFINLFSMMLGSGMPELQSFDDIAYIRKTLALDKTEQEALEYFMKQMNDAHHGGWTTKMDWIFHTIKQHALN
Method in brief: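 U87MG or Rh30 cells held 24 h in serum-free medium, exposed to compound for 1 h, then stimulated with 50 ng/ml IGF-I for 10 min. Lysates blotted for Akt, pAkt T308 and pAkt S473.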

[4] = target: Voltage-gated inwardly rectifying potassium channel KCNH2 (Homo sapiens, UniProt Q12809); experiment: Inhibition of human ERG expressed in CHO cells at holding potential of -80 mV by patch clamp assay; format: cell-based
Chain of Voltage-gated inwardly rectifying potassium channel KCNH2 (Q12809 whole entry): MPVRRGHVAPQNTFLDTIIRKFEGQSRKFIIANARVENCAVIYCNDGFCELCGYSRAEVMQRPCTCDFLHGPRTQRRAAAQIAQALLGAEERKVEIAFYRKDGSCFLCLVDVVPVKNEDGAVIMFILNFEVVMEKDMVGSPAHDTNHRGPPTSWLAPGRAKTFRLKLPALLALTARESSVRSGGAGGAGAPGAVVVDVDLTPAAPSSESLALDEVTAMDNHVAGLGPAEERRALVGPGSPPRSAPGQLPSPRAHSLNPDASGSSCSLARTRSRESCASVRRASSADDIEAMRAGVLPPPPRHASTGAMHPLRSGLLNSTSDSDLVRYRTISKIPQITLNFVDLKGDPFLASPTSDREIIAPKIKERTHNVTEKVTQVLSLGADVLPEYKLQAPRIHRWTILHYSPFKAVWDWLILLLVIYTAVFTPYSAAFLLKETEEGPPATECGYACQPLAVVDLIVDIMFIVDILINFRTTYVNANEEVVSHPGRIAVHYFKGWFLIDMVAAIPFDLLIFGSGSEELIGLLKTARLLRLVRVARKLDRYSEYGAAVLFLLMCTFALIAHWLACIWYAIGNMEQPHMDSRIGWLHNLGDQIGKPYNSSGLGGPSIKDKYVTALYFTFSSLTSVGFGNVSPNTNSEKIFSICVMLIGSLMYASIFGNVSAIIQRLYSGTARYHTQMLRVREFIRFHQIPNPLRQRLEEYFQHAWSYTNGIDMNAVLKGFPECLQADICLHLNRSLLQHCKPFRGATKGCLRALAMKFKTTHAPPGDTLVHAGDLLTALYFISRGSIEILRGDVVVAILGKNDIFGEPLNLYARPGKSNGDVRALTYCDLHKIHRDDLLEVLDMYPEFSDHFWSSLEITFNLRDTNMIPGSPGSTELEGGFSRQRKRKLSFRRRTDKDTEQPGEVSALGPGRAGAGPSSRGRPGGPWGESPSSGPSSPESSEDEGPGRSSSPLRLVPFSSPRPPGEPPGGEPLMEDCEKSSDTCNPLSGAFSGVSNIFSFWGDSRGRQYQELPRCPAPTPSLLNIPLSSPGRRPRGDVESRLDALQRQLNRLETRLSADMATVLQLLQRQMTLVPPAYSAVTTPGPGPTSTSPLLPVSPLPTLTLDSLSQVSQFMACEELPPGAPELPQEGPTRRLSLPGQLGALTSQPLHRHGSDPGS
Method in brief: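 Patch clamp on CHO cells stably expressing hERG, at room temperature. External solution (mM): 145 NaCl, 5 KCl, 2 CaCl2, 1 MgCl2, 10 HEPES, 10 glucose, pH 7.4. Pipette solution: 140 KCl, 1 MgCl2, 0.1 CaCl2, 5 EGTA, 10 HEPES, pH 7.3. Pipettes 3–5 MΩ; peak hERG current amplitude measured.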

[5] = target: Phosphatidylinositol 4,5-bisphosphate 3-kinase catalytic subunit gamma isoform (Homo sapiens) (UniProt P48736); experiment: Inhibition of PI3Kgamma (unknown origin) transfected in human Rh30 cells assessed as reduction in AKT phosphorylation at Thr308 residue at 10XIC50 by western blot analysis; format: cell-based
Chain of Phosphatidylinositol 4,5-bisphosphate 3-kinase catalytic subunit gamma isoform (Homo sapiens) (P48736 whole entry, looked up, canonical isoform): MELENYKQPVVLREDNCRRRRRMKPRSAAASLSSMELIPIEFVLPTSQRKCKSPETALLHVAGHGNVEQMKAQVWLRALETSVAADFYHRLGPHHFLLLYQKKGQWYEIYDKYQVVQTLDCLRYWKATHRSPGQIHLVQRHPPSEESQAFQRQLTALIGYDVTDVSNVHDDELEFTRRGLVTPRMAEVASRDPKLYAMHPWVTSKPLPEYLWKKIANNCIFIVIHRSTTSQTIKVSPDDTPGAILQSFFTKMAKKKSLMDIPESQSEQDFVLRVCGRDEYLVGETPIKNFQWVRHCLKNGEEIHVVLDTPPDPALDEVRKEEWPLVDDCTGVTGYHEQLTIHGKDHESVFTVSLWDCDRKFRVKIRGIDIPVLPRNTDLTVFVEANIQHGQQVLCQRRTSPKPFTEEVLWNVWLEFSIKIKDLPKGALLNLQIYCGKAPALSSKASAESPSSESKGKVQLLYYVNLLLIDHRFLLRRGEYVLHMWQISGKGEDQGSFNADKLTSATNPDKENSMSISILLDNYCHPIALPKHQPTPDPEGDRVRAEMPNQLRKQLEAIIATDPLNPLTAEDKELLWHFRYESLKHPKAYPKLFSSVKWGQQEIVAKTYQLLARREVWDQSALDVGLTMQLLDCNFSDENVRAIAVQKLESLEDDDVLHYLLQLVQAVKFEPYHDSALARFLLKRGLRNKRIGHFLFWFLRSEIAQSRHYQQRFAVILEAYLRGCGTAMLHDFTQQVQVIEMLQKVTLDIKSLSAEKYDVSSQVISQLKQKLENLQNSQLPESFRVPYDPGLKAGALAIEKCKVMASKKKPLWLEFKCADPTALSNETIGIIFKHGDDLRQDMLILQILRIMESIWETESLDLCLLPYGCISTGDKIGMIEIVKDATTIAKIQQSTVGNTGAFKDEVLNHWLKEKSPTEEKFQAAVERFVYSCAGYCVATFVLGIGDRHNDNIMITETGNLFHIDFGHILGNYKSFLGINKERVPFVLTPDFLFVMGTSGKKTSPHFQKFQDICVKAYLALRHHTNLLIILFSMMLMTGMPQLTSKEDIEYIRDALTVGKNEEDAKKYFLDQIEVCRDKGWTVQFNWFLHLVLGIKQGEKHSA
Method in brief: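 Rh30 cells ectopically expressing membrane-anchored, N-terminally myristoylated, constitutively active p110α, β, γ or δ. Akt phosphorylation assessed by Western blot; lysates made in RIPA buffer, equal protein heated at 95 °C for 10 min in SDS loading buffer.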

[6] = Metabolic stability in cynomolgus monkey hepatocytes assessed as intrinsic clearance; format: ADME, cell-based, Macaca fascicularis, Hepatocyte; settings: read-out: CLH
[7] = Toxicity in 6 hrs fasted BALB/cA nude mouse xenografted with human SK-OV-3 cells assessed as blood glucose tolerance at 5 to 20 mg/kg, po administered once a day for 18 days and measured upto 2 hrs post-last dose by oral glucose tolerance test; format: organism-based; settings: in vivo, 432 h, dose 5-20 mg/kg/day, time 18 day
Method in brief: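 Female BALB/cA nude mice, 4–5 weeks old, carried s.c. SKOV-3 xenograft fragments. They were dosed orally once daily for 18 days with vehicle or compound, then fasted 6 h and given glucose orally at 2 g/kg. Blood was sampled at set times up to 2 h, and glucose was measured with a blood glucose meter.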

MDA-MB-231 = experiment: Antiproliferative activity against human MDA-MB-231 cells assessed as reduction in cell viability after 72 hrs by sulforhodamine B assay; format: functional, cell-based; settings: MDA-MB-231, 72 h
Method in brief: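 SRB assay. Exponentially growing cells seeded at 3000–5000/well, compounds added serially diluted after 24 h, cultured 72 h. Cells fixed with 10% TCA, stained with SRB, dye dissolved in 10 mM Tris-HCl, absorbance read at 560 nm. Inhibition = (ODcontrol − ODtreated)/ODcontrol × 100%. IC50 is the mean of at least three independent tests.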

SK-OV-3 = experiment: Antitumor activity against human SK-OV-3 cells xenografted in BALB/cA nude mouse assessed as tumor growth at 10 mg/kg, po administered once a day for 21 days and measured twice per week; format: functional; settings: dose 10 mg/kg/day; time 21 day
Method in brief: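 Female BALB/cA nude mice, 4–5 weeks old. SKOV-3 xenografts passaged once in vivo, then 1.5 mm³ fragments implanted s.c. in the right flank by trocar. At about 100 mm³ mice were randomized to vehicle or drug given orally once daily. Tumor size and body weight measured twice weekly; V = length × width²/2.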

[8] = target: T1, Phosphatidylinositol 4,5-bisphosphate 3-kinase catalytic subunit alpha isoform; experiment: Inhibition of human PI3Kalpha using PIP2 as substrate in presence of ATP measured after 30 mins by HTRF assay
Method in brief: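 HTRF kit assay. Enzyme incubated with 10 μM PIP2; reaction started by adding ATP and run 30 min at room temperature, then stop solution and detection mix added and luminescence read. Compounds kept as 10 mM DMSO stocks.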

[9] = target: PI3-kinase p110-delta/p85-alpha (Homo sapiens, UniProt O00329); experiment: Inhibition of human PI3K p110delta/p85alpha using PIP2 as substrate in presence of ATP measured after 30 mins by HTRF assay
Chain of PI3-kinase p110-delta/p85-alpha (P27986 whole entry): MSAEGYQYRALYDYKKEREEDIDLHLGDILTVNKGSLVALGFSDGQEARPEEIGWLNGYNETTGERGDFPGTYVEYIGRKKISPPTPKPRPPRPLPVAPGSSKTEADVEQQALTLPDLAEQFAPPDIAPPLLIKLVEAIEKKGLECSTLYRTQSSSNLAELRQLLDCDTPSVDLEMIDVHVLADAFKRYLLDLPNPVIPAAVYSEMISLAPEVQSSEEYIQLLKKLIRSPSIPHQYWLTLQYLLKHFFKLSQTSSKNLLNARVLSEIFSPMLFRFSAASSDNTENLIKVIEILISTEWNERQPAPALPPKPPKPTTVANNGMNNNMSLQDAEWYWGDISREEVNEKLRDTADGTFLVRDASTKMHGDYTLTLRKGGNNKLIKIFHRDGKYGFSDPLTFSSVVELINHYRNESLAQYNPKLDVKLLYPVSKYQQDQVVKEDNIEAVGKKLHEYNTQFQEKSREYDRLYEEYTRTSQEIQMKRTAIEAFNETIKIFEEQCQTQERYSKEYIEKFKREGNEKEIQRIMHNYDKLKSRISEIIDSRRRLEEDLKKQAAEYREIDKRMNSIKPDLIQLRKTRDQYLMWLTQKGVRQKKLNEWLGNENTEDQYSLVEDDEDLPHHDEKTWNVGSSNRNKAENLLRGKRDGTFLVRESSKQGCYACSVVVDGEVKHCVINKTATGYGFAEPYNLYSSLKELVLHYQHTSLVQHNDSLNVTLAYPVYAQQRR
Chain of PI3-kinase p110-delta/p85-alpha (O00329 whole entry): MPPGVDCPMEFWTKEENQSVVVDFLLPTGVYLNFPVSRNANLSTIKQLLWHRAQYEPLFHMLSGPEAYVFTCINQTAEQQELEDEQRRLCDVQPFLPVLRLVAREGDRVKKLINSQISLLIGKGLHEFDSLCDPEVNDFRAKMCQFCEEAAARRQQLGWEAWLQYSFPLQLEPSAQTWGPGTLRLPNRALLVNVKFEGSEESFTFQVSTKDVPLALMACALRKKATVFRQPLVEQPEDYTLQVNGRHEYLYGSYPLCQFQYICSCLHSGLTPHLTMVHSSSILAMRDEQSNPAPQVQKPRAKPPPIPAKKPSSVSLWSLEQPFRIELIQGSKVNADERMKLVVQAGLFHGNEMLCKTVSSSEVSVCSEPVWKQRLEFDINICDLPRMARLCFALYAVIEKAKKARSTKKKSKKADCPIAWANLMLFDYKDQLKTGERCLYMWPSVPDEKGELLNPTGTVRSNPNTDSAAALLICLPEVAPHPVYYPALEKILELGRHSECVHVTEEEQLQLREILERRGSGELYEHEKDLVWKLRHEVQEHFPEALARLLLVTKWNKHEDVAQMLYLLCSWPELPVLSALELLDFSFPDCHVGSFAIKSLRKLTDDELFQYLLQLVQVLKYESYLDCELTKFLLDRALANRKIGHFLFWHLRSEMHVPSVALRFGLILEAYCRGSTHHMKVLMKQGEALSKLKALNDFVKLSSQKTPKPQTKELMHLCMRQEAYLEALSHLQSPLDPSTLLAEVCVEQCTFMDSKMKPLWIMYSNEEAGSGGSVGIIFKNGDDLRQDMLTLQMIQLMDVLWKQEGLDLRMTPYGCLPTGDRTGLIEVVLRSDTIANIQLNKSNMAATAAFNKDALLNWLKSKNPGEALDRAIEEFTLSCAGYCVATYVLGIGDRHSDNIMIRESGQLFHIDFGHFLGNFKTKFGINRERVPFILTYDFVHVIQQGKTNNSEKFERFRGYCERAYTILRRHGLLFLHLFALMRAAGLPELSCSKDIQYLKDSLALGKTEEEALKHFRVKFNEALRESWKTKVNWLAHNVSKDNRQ

- CLint scaled [1]: 16.9 mL/min/kg
- IC50 [2]: > 10000 nM
- inhibition [3]: Dose-dependent effect
- inhibition [5]: Active
- CLint scaled [6]: 29 mL/min/kg
- IC50 (MDA-MB-231): < 1000 nM
- IC50 [8]: 5.9 nM
- IC50 [9]: 78.7 nM
SMILES: COC(=O)Nc1cc(C(F)(F)F)c(-c2nc(N3CCOCC3)c3cc(CN4CCN(S(C)(=O)=O)CC4)cn3n2)cn1 [RISOVALISIB]
- IC50 [4]: > 40000 nM
- Activity [7]: Non-Toxic
- Activity (SK-OV-3): 48.1%
